Rad51 HR inh: blocks human Rad51 in homologous recombination; inhibition, % at 10 µM; hit rate 0.085% among 200,000; Q06609; AID 1385; hRad51 DNA strand exchange, fluorescence dequenching;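 active = inhibition above 40% at the single screening dose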
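Material: human Rad51–ssDNA filaments; Probe or stimulus: labelled 47-mer dsDNA for strand exchange; Doses: single 10 µM dose; Incubation: 37 °C 15-min filament assembly, 30-min compound preincubation, 15-min exchange; Technique: FRET fluorescence dequenching, excitation 485 nm, emission 520 nm; Measure: Fluorescence-based percent inhibition, control- and blank-normalised; Benchmarks: plate control and blank wells.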
CHOP inh: blocks CHOP induction under ER stress; inhibition, % at 10 µM; CHO-K1 CHOP-promoter luciferase, tunicamycin-induced, 15-18 h; hit rate 3.8% among 220,000;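 active = compounds that reduced the stress-induced luciferase reporter signal by more than about 70% of percent inhibition, limit read from the data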
Lmaj promast: inhibitors of Leishmania major promastigote growth. hit rate 9% among 200,000. Leishmania major promastigotes, resazurin fluorescence viability. inhibition, % at 10 µM;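 note: promastigotes grown with compound for 44 hours at 28 °C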
Wee1 degr inh: blocks degradation of human Wee1 kinase; P30291; reporter increase, % at 5 µM; hit rate 1.2% among 220,000; HeLa Luc-Wee1K328M stability, luciferase luminescence; 100% = proteasome inhibitor MG132 effect;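 active = activation above the mean of all tested compounds plus 3 SD, set per screening run, cut at about 8.8% in these data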;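 note: cells exposed to compound for 20 h before luminescence read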
Arbovirus inh: antivirals against arbovirus infection | arbovirus infection cell-based antiviral screen | inhibition, % at 10 µM | hit rate 0.37% among 200,000; in the data active = inhibition above about 30%
PKD1 kinase inh: inhibitors of human PKD1 kinase | hit rate 0.056% among 200,000 | Q15139 | PKD1 kinase fluorescence polarization assay | inhibition, % (concentration not given with the values)
Target sequence (Q15139 whole entry, looked up): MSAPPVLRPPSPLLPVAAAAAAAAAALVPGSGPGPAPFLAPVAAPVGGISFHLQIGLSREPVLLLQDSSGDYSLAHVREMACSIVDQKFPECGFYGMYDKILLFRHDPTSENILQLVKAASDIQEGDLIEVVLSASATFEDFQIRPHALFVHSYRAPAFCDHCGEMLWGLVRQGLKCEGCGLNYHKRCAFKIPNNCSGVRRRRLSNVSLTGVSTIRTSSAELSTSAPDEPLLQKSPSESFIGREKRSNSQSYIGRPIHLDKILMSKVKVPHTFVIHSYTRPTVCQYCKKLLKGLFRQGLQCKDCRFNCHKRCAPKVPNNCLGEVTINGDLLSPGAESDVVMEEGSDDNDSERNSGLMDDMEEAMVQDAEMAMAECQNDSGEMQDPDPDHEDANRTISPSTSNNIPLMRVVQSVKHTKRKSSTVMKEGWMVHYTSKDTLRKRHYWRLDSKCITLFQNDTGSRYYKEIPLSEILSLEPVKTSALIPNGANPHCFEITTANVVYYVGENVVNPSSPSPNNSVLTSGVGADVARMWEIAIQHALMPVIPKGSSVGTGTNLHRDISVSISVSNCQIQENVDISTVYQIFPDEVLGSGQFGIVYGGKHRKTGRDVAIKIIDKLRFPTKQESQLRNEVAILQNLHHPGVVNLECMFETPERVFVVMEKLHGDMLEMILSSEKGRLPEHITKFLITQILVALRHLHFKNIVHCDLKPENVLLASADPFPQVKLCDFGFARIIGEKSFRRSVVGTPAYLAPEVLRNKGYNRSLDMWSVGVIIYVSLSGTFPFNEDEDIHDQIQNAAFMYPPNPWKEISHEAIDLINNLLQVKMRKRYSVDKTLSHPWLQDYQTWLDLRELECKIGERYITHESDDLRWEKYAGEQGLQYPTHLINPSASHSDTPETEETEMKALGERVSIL
Of the large screens only hits and unclear results are named; the others gave an inactive call. Sampled rows, rich in hits. Any-hit rate of the full collection: about 12%. Cut-off read from the data, not from the text of the source, unless noted: active = inhibition above about 50%; inactive = the rest.

CSc1nn(CCc2ccncc2)c(=S)s1	Lmaj promast 56
CN1CCN(C(=O)C2=C[C@@H](c3csc4ccccc34)C[C@@H](OCc3ccc(CO)cc3)O2)CC1	Lmaj promast 90
CCN1C(=O)S/C(=C/c2ccsc2)C1=O	none
O=C(Cc1ccc([N+](=O)[O-])cc1)N1CCCc2ccccc21	none
Cc1ccc(Cn2c(C)cc3c(c2=O)C(c2cccs2)C(C#N)=C(N)O3)cc1 (stereo unspecified)	none
Cc1ccc(C(=O)c2oc3ccccc3c2NC(=O)c2cc(-c3cc(C)ccc3O)n[nH]2)cc1	CHOP inh 71.1 (no result: Lmaj promast, Arbovirus inh, PKD1 kinase inh)
Cc1nn(-c2ccccc2)c(N)c1Sc1ccccc1[N+](=O)[O-]	none
Cc1ccc(CN2CCN(Cc3nc4c(s3)CCCC4)CC2CCO)cc1 (stereo unspecified)	none
CCCOC(=O)c1ccc(NC(=O)Oc2ccccc2)cc1	none
Cc1ccc(CNc2ccc3c(c2)ncn3C(C)(C)C)cc1	none
CCc1ccccc1N(C)S(=O)(=O)c1ccc2[nH]cc(C(=O)O)c(=O)c2c1	Wee1 degr inh 9.5
O=[N+]([O-])c1cc(Cl)ccc1N1CCCC1	none
Cn1c(=O)[nH]c(=O)c2c1nc(N1CCC(Cc3ccccc3)CC1)n2Cc1ccccc1	CHOP inh 88
Cc1cccc(OCCCC(=O)Nc2nc3ccccc3[nH]2)c1	CHOP inh 73.1
CC(=O)OC1COC(N2CCc3ccccc32)C(OC(C)=O)C1OC(C)=O (stereo unspecified)	none (no result: Rad51 HR inh)
COc1ccc2nc(NC(=O)Cc3cccs3)sc2c1	Lmaj promast 59
COc1ccc(C(=O)C2CCCN(C(=O)c3cc(C)nc(C)n3)C2)cc1OC (stereo unspecified)	none
CCC(SC1=N/C(=C/c2ccccc2OC)C(=O)N1c1ccccc1)C(=O)Nc1cc(C)on1 (stereo unspecified)	none
CCCCNC(=O)COC(=O)c1ccccc1F	none (no result: Lmaj promast, Arbovirus inh, PKD1 kinase inh)
COCCn1c(-c2ccc(OC)cc2)cnc1SCC(=O)Nc1cccc2ccccc12	Lmaj promast 77
CCOc1ccc(NC(=S)N2CCN(C/C=C/c3ccccc3)CC2)cc1	Lmaj promast 90
CCCCN1C(=O)C(=O)N(CC(=O)NC2CCCc3ccccc32)C1=O (stereo unspecified)	none
CC(NC(=O)c1ccccc1NC(=O)c1ccccc1)C(=O)N1CCOCC1 (stereo unspecified)	none (no result: Rad51 HR inh)
COC(=O)c1ccc(/C=N/OCC(=O)NCc2ccc(F)cc2)cc1	none
Nc1ccc(NC(=O)NC2CCCCC2)cc1[N+](=O)[O-]	none
Cc1cc(C)cc(NC(=O)/C=C/c2ccc([N+](=O)[O-])s2)c1	Lmaj promast 81.7
O=C(Nc1ccccc1C(=O)O)c1ccc(Br)c(S(=O)(=O)NCc2ccccc2)c1	Arbovirus inh 31
CCOc1ccc(Nc2nnc(SCc3nc4ccccc4c(=O)[nH]3)s2)cc1	CHOP inh 96 (no result: Lmaj promast, Arbovirus inh, PKD1 kinase inh)
C=CCSc1nnc2c(n1)OC(C)=Nc1ccc(Br)cc1-2	none
CNC(=O)c1ccc(N(Cc2ccccc2C)S(C)(=O)=O)cc1	none
CCOc1c(Cl)cc(CNCC(C)C)cc1OC	Lmaj promast 80.3
O=C(Oc1ccccc1C(=O)Nc1ccccc1)c1ccccc1Br	none (no result: Rad51 HR inh)
COCCn1c(-c2ccc(Cl)cc2)cnc1SCC(=O)NCCc1ccc(OC)c(OC)c1	Lmaj promast 70
CS(=O)(=O)c1ccc(C(=O)OCc2nnc(-c3ccc(Cl)cc3)o2)cc1[N+](=O)[O-]	CHOP inh 79.2
CC1=N/C(=C/c2cccnc2)C(=O)O1	none
CCC1Oc2ccc(C)cc2N(CC(=O)N(Cc2cccnc2)Cc2cccc(F)c2)C1=O (stereo unspecified)	Lmaj promast 93
CC(=O)c1ccc(OCCCC(=O)NC2CCCc3ccccc32)cc1 (stereo unspecified)	none
N#Cc1c(NC(=O)CSc2nc(N)cc(=O)[nH]2)sc2c1CCCC2	none
COc1ccc(NC(=O)c2ccc(Cn3cc(Cl)cn3)cc2)cc1	none
CCOC(=O)c1ccc(NC(=O)c2nc[nH]c2C(=O)N2CCN(c3ccccc3)CC2)cc1	CHOP inh 73 (no result: Lmaj promast, Wee1 degr inh, Arbovirus inh, PKD1 kinase inh)
CCOC(=O)COc1cc2oc(=O)cc(C)c2cc1[N+](=O)[O-]	none
O=C(N/N=C/c1cc2c(cc1Cl)OCO2)c1ccccn1	none (no result: CHOP inh, Arbovirus inh)
Cc1nc(C(F)(F)F)c(C(=O)N/N=C(\N)c2ccccn2)s1	Lmaj promast 96
O=C(C1CCN(c2ccc(N3CCOCC3)nn2)CC1)N1CCc2ccccc2C1	Lmaj promast 95.2 (no result: Rad51 HR inh, CHOP inh)
Cc1ccc(S(=O)(=O)N(CC(=O)N=Nc2c(O)[nH]c3ccccc23)c2ccc(C)c(C)c2)cc1	Lmaj promast 96 (no result: Rad51 HR inh)
c1ccc2c(c1)oc1c(Nc3ccc(CN4CCOCC4)cc3)ncnc12	Lmaj promast 89.2
COc1cc(C(=O)Nc2cccc(C)c2C)c(Br)c(OC)c1OC	Rad51 HR inh 48.5
CC(=O)NC(Cc1ccc(O)cc1)C(=O)NN (stereo unspecified)	none
CC(c1ccccn1)N(Cc1ccco1)C(=S)Nc1cccc(F)c1 (stereo unspecified)	none (no result: Rad51 HR inh)
Cc1cc(NC(=O)/C=C/C(=O)N(CC(=O)NC2CCCC2)c2cccc3ccccc23)no1	Lmaj promast 96
Cc1cc(C)c2cc(C(=O)Nc3ccccc3)[nH]c2c1	none (no result: Lmaj promast, Arbovirus inh, PKD1 kinase inh)
O=C1NN(c2ccccc2)C(=O)/C1=C/c1ccc(Sc2cccc3ccccc23)o1	CHOP inh 104 (no result: Rad51 HR inh)
O=C(Cc1ccccc1)Nc1cccc(C(=O)O)c1O	none (no result: Rad51 HR inh)
N#Cc1nc(Cc2cccc3ccccc23)oc1NCCN1CCOCC1	Lmaj promast 72.2
COc1ccc(NC(=O)Cn2nnc(-c3ccc(CN4CCOCC4)cc3)n2)c(OC)c1	Lmaj promast 83
CCCCN=C1CC(C)(C)CC(=O)/C1=C(/O)CCC	none (no result: Lmaj promast, Arbovirus inh, PKD1 kinase inh)
O=C(CCc1ccccc1)Nc1cccc(NC(=O)CCc2ccccc2)c1	CHOP inh 72
O=C(COC(=O)Cc1n[nH]c(=O)c2ccccc12)Nc1ccc(Cl)cc1F	Wee1 degr inh 8.9
COc1cccc(NC(=O)c2sc(NC(=O)c3ccncc3)nc2C)c1	none (no result: Lmaj promast, Arbovirus inh, PKD1 kinase inh)
OCC1(Cc2cccc(C(F)(F)F)c2)CCN(Cc2cc3ccccc3o2)CC1	CHOP inh 89, Lmaj promast 84
CCC(CC)C(=O)NN(C(=O)c1ccncc1)C1CC(=O)N(c2ccccc2)C1=O (stereo unspecified)	none (no result: Lmaj promast, Arbovirus inh, PKD1 kinase inh)
CCOc1ccc(Oc2c(/C=N/NC(=O)COc3ccccc3OC)c(C)nn2-c2ccccc2)cc1	CHOP inh 85
Cc1ccc(C23CC4CC(CC(NC(=O)NCCN(C)C)(C4)C2)C3)cc1	Lmaj promast 99.0
CCCC(=O)NC(c1ccco1)c1cc(Cl)c2cccnc2c1O (stereo unspecified)	none
CC(C)N(C(=O)c1ccc(C(=O)Nc2ccc([N+](=O)[O-])cc2)cc1)C(C)C	none

Source: PubChem (several laboratories)
